Test [1] deals with Mus musculus. As to the kind of experiment: In Vivo detection of total AZT in Mice plasma after oral administration of 41.63 mg/kg after 24 hr. The test is classed as functional, organism-based. Also on record: dose 41.63 mg/kg. The procedure, abridged:
(§1)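 Male Swiss mice (18–20 g, six weeks old) given the test substance or vehicle ([…]) by gavage as a 3 mM solution (1.5 µmol/mouse). Aortic blood was collected into heparinized tubes at 0.5–48 h and centrifuged at 13000g for 10 min. Plasma was stored at -22 °C and analysed by HPLC. Three mice were used per time point, in triplicate. Values were not corrected for recovery.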

In test [2] the test system is Mus musculus. As to the kind of experiment: In Vivo detection in Mice brains after oral administration of 41.63 mg/kg detected in the form of AZT 5`-P after 48 hr. The test is classed as functional.
For test [3], the system named is Mus musculus. As to the kind of experiment: In Vivo detection in Mice brains after oral administration of 41.63 mg/kg detected in the form of AZT 5`-P after 24 hr. Format: functional.
In test [4] the test system is Mus musculus. Kind of test: In Vivo detection in Mice brains after oral administration of 41.63 mg/kg detected in the form of AZT after 8 hr. Format: functional.
For test [5], the system named is Mus musculus. As to the kind of experiment: In Vivo detection in Mice brains after oral administration of 41.63 mg/kg detected in the form of AZT after 0.5 hr. The test is classed as functional.
Test [6] deals with Mus musculus. As to the kind of experiment: In Vivo detection in Mice plasma after oral administration of 41.63 mg/kg detected in the form of AZT 5`-P after 4 hr. The test is classed as functional, organism-based. Further details: dose 41.63 mg/kg.
In test [7] the test system is Mus musculus. As to the kind of experiment: In Vivo detection in Mice brains after oral administration of 41.63 mg/kg detected in the form of AZT phosphodiester 2 after 24 hr. The test is classed as functional.
In test [8] the test system is Mus musculus. Kind of test: In Vivo detection in Mice plasma after oral administration of 41.63 mg/kg detected in the form of AZT after 4 hr. The test is classed as functional, organism-based. Further details: dose 41.63 mg/kg.
Test [9] relates to Mus musculus. Kind of test: In Vivo detection in Mice plasma after oral administration of 41.63 mg/kg detected in the form of AZT after 8 hr. The test is classed as functional, organism-based. Also on record: dose 41.63 mg/kg.
For test [10], the system named is Mus musculus. Kind of test: In Vivo detection in Mice brains after oral administration of 41.63 mg/kg detected in the form of AZT phosphodiester 2 after 1 hr. The test is classed as functional.
The test system of test [11] is Mus musculus. As to the kind of experiment: In Vivo detection of total AZT in Mice plasma after oral administration of 41.63 mg/kg after 8 hr. Format: functional, organism-based. Also on record: dose 41.63 mg/kg. In outline: as §1
Test [12] has as its system Mus musculus. Kind of test: In Vivo detection of total AZT in Mice brains after oral administration of 41.63 mg/kg after 24 hr. The test is classed as functional. The procedure, abridged:
(§2)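 Male Swiss mice (18–20 g) dosed orally with a 3 mM solution in […] vehicle; decapitated at 0.5–48 h. Brains were homogenized in acetonitrile-water (3:1), centrifuged at 6000g for 40 min at 4 °C, lyophilized, redissolved in water and filtered (0.45 µm). Reversed-phase C18 column-switching HPLC with diode-array detection; standard spiking; vehicle-fed controls. Three mice per point, triplicates.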

The subject of test [13] is Mus musculus. Kind of test: In Vivo detection in Mice plasma after oral administration of 41.63 mg/kg detected in the form of AZT after 0.5 hr. The test is classed as functional, organism-based. Also on record: dose 41.63 mg/kg.
Test [14] concerns Mus musculus. Kind of test: In Vivo detection in Mice plasma after oral administration of 58.33 mg/kg detected in the form of AZT after 1 hr. Format: functional, organism-based. Further details: dose 58.33 mg/kg.
Test [15] relates to Mus musculus. As to the kind of experiment: In Vivo detection in Mice brains after oral administration of 58.33 mg/kg detected in the form of AZT phosphodiester 3 after 0.5 hr. The test is classed as functional.
In test [16] the test system is Mus musculus. As to the kind of experiment: In Vivo detection in Mice plasma after oral administration of 58.33 mg/kg detected in the form of AZT 5`-P after 0.5 hr. Further details: dose 58.33 mg/kg. Format: functional, organism-based.
The subject of test [17] is Mus musculus. Kind of test: In Vivo detection in Mice brains after oral administration of 58.33 mg/kg detected in the form of AZT phosphodiester 2 after 48 hr. The test is classed as functional.
Test [18] relates to Mus musculus. As to the kind of experiment: In Vivo detection in Mice brains after oral administration of 58.33 mg/kg detected in the form of AZT phosphodiester 2 after 8 hr. The test is classed as functional.
Test [19] has as its system Mus musculus. As to the kind of experiment: In Vivo detection of total AZT in Mice brains after oral administration of 58.33 mg/kg after 0.5 hr. Format: functional. In outline:
as §2

The subject of test [20] is Mus musculus. As to the kind of experiment: In Vivo detection in Mice plasma after oral administration of 58.33 mg/kg detected in the form of AZT 5`-P after 8 hr. The test is classed as functional, organism-based. Also on record: dose 58.33 mg/kg.
In test [21] the test system is Mus musculus. Kind of test: In Vivo detection in Mice brains after oral administration of 58.33 mg/kg detected in the form of AZT 5`-P after 24 hr. Format: functional.
Test [22] has as its system Mus musculus. Kind of test: In Vivo detection of total AZT in Mice brains after oral administration of 58.33 mg/kg after 1 hr. The test is classed as functional. In outline:
as §2

The subject of test [23] is Mus musculus. As to the kind of experiment: In Vivo detection in Mice plasma after oral administration of 58.33 mg/kg detected in the form of AZT after 24 hr. Format: functional, organism-based. Also on record: dose 58.33 mg/kg.
The subject of test [24] is Mus musculus. Kind of test: In Vivo detection in Mice plasma after oral administration of 58.33 mg/kg detected in the form of AZT phosphodiester 2 after 48 hr. Format: functional, organism-based. Also on record: dose 58.33 mg/kg. In outline:
as §1

Test [25] deals with Mus musculus. Kind of test: In Vivo detection in Mice plasma after oral administration of 58.33 mg/kg detected in the form of AZT 5`-P after 1 hr. Further details: dose 58.33 mg/kg. The test is classed as functional, organism-based.
In test [26] the test system is Mus musculus. As to the kind of experiment: In Vivo detection in Mice brains after oral administration of 58.33 mg/kg detected in the form of AZT after 2 hr. Format: functional.
Test [27] has as its system Mus musculus. As to the kind of experiment: In Vivo detection in Mice plasma after oral administration of 58.33 mg/kg detected in the form of AZT phosphodiester 3 after 2 hr. Also on record: dose 58.33 mg/kg. The test is classed as functional, organism-based. The procedure, abridged: as §1
Test [28] concerns Mus musculus. Kind of test: In Vivo detection in Mice plasma after oral administration of 58.33 mg/kg detected in the form of AZT phosphodiester 3 after 8 hr. Format: functional, organism-based. Also on record: dose 58.33 mg/kg. The procedure, abridged: as §1
Test [29] relates to Mus musculus. Kind of test: In Vivo detection in Mice brains after oral administration of 58.33 mg/kg detected in the form of AZT 5`-P after 8 hr. Format: functional.
Test [30] concerns Mus musculus. Kind of test: In Vivo detection of total AZT in Mice plasma after oral administration of 58.33 mg/kg after 4 hr. Format: functional, organism-based. Also on record: dose 58.33 mg/kg. The procedure, abridged: as §1
The subject of test [31] is Mus musculus. As to the kind of experiment: In Vivo detection in Mice brains after oral administration of 58.33 mg/kg detected in the form of AZT phosphodiester 2 after 4 hr. Format: functional.
The subject of test [32] is Mus musculus. As to the kind of experiment: In Vivo detection of total AZT in Mice brains after oral administration of 58.33 mg/kg after 48 hr. Format: functional. In outline: as §2
Test [33] relates to Mus musculus. Kind of test: In Vivo detection in Mice plasma after oral administration of 58.33 mg/kg detected in the form of AZT phosphodiester 2 after 4 hr. Format: functional, organism-based. Also on record: dose 58.33 mg/kg. In outline:
as §1

Test [34] deals with Mus musculus. Kind of test: In Vivo detection in Mice brains after oral administration of 58.33 mg/kg detected in the form of AZT after 0.5 hr. The test is classed as functional.
Test [35] concerns Mus musculus. As to the kind of experiment: In Vivo detection in Mice plasma after oral administration of 58.33 mg/kg detected in the form of AZT phosphodiester 2 after 24 hr. Format: functional, organism-based. Also on record: dose 58.33 mg/kg. In outline: as §1
The test system of test [36] is Mus musculus. As to the kind of experiment: In Vivo detection in Mice brains after oral administration of 58.33 mg/kg detected in the form of AZT after 48 hr. Format: functional.
The test system of test [37] is Mus musculus. Kind of test: In Vivo detection of total AZT in Mice plasma after oral administration of 58.33 mg/kg after 24 hr. The test is classed as functional, organism-based. Further details: dose 58.33 mg/kg. The procedure, abridged:
as §1

The subject of test [38] is Mus musculus. As to the kind of experiment: In Vivo detection in Mice brains after oral administration of 58.33 mg/kg detected in the form of AZT after 8 hr. Format: functional.
Test [39] has as its system Mus musculus. As to the kind of experiment: In Vivo detection in Mice brains after oral administration of 58.33 mg/kg detected in the form of AZT phosphodiester 2 after 2 hr. Format: functional.
For test [40], the system named is Mus musculus. As to the kind of experiment: In Vivo detection of total AZT in Mice plasma after oral administration of 58.33 mg/kg after 0.5 hr. The test is classed as functional, organism-based. Also on record: dose 58.33 mg/kg. In outline:
as §1

For the compound `Cc1cn([C@H]2C[C@H](N=[N+]=[N-])[C@@H](COP(=O)(O)OCCO[C@H]3O[C@H](CO)[C@@H](O)[C@H](O)[C@@H]3O)O2)c(=O)[nH]c1=O`, the Plasma content in the test with Mus musculus [1] came to 26.8 nM ml-1; in the test with Mus musculus [6], 6.7 nM ml-1; with Mus musculus [8], 0 nM ml-1; in the test with Mus musculus [9], 0 nM ml-1; in the test on Mus musculus [11] it was 5.7 nM ml-1; in the test on Mus musculus [13], 31.6 nM ml-1. Besides, the Brain content in the test on Mus musculus [2] was 48.5 nmol/g; in the test on Mus musculus [3] it was 56.5 nmol/g; with Mus musculus [4], 0.9 nmol/g; in the test on Mus musculus [5], 1.8 nmol/g; in the test with Mus musculus [7], 4.5 nM ml-1; with Mus musculus [10], 16.5 nM ml-1. The same compound gave a Brain content in the test with Mus musculus [12] of 61.8 nM ml-1.
On to `CCCCCCCCCCCCCCCCOP(=O)(OCCO[C@H]1O[C@H](CO)[C@@H](O)[C@H](O)[C@@H]1O)OCC1OC(n2cc(C)c(=O)[nH]c2=O)CC1N=[N+]=[N-]` (stereo not given in full), for which the Plasma content was 1.3 nM ml-1 in the test with Mus musculus [14]; 12.1 nM ml-1 in the test on Mus musculus [16]; 17.7 nM ml-1 in the test on Mus musculus [20]; 0 nM ml-1 with Mus musculus [23]; 0 nM ml-1 in the test on Mus musculus [24]; 12.7 nM ml-1 with Mus musculus [25]. In addition, the Plasma content in the test on Mus musculus [27] came to 0 nM ml-1; in the test with Mus musculus [28], 0 nM ml-1; with Mus musculus [30] it was 5.3 nM ml-1; with Mus musculus [33] it was 0 nM ml-1; with Mus musculus [35], 0 nM ml-1; with Mus musculus [37] it was 28.5 nM ml-1. In addition, the Plasma content in the test on Mus musculus [40] amounted to 13.7 nM ml-1. Besides, the Brain content in the test on Mus musculus [15] is 0 nmol/g; in the test on Mus musculus [17] it was 3.8 nmol/g; with Mus musculus [18] it was 5.3 nM ml-1; in the test on Mus musculus [19], 38.5 nM ml-1; with Mus musculus [21] it was 81.3 nmol/g; with Mus musculus [22], 156.7 nM ml-1. Besides, the Brain content stood at 2.9 nmol/g with Mus musculus [26]; 106 nmol/g with Mus musculus [29]; 7.1 nmol/g in the test on Mus musculus [31]; 63.5 nM ml-1 in the test on Mus musculus [32]; 1.5 nmol/g with Mus musculus [34]; 1.1 nmol/g in the test on Mus musculus [36]. The Brain content in the test on Mus musculus [38] came out at 2 nmol/g; in the test on Mus musculus [39], 5.2 nmol/g.
